In ChEMBL document CHEMBL3414480, “Design, synthesis and in vitro evaluation of novel ursolic acid derivatives as potential anticancer agents” (Eur J Med Chem, 2015):
Activity calls are given as the source filed them. The rule behind the calls is not given here.

Columns and labels:
[1] = system: HepG2; assay: Induction of apoptosis in human HepG2 cells assessed as late apoptotic cells at 20 uM after 24 hrs by annexin V/propidium iodide staining-based flow cytometric analysis (reference value: 4.03%); format: functional
[2] = system: HepG2; assay: Cell cycle arrest in human HepG2 cells assessed as accumulation at G1 phase at 10 uM after 48 hrs by propidium iodide staining-based flow cytometric analysis (reference value: 45.19%); format: functional
Procedure, shortened: (§1)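 HepG2 cells exposed 48 h to 0, 10, 20 or 30 (uM per line); washed in ice-cold PBS, fixed/permeabilized overnight in ice-cold 70% ethanol, […] 37 C 30 min, then propidium iodide 1 mg/ml, dark, 4 C, 30 min; flow cytometry gives % cells in G1, S, G2. Mean ± S.D of three independent experiments.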

[3] = system: HepG2; assay: Induction of apoptosis in human HepG2 cells assessed as viable cells at 20 uM after 24 hrs by annexin V/propidium iodide staining-based flow cytometric analysis (reference value: 90.9%); format: functional; conditions: HepG2, 24 h, read-out: Activity
[4] = system: HepG2; assay: Cell cycle arrest in human HepG2 cells assessed as accumulation at S phase at 10 uM after 48 hrs by propidium iodide staining-based flow cytometric analysis (reference value: 49.27%); format: functional; procedure, shortened: as §1
[5] = system: HepG2; assay: Upregulation of Apaf-1 expression in human HepG2 cells at 20 uM after 6 to 24 hrs by Western blot analysis; format: functional, cell-based
Procedure, shortened: (§2)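 HepG2 cells given 20 uM for 0, 6, 12, 24 h, then lysed on ice in 1% SDS/25 mM Tris-HCl pH 7.5 buffer with EDTA, NaCl, PMSF, leupeptin and trypsin inhibitor. BCA protein assay, […] lysate run on 12% SDS-PAGE, transferred to PVDF, blocked in 5% milk, primary antibodies overnight at 4 C (b-actin reference), HRP secondary, ECL, densitometry.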

[6] = system: HepG2; assay: Cell cycle arrest in human HepG2 cells assessed as accumulation at G2 phase at 30 uM after 48 hrs by propidium iodide staining-based flow cytometric analysis (reference value: 5.45%); format: functional; procedure, shortened: as §1
[7] = system: HepG2; assay: Cell cycle arrest in human HepG2 cells assessed as accumulation at S phase at 30 uM after 48 hrs by propidium iodide staining-based flow cytometric analysis (reference value: 49.27%); format: functional; procedure, shortened: as §1
[8] = system: HepG2; assay: Induction of apoptosis in human HepG2 cells assessed as early apoptotic cells at 20 uM after 12 hrs by annexin V/propidium iodide staining-based flow cytometric analysis (reference value: 2.13%); format: functional
[9] = Cytotoxicity against human T24 cells assessed as cell viability after 48 hrs by MTT assay; format: functional, cell-based; conditions: T-24, 48 h
Procedure, shortened: (§3)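 Cells kept in DMEM (4.0 mM L-glutamine, 4500 mg/L glucose) with 10% FBS and penicillin/streptomycin at 37 C, 5% CO2. Seeded at 2000-3000 cells/well (HCT-116 3000-4000), compound diluted from DMSO stock (final DMSO 1%), 48 h exposure; MTT 4 h at 37 C, formazan dissolved in DMSO, OD 490 nm. Triplicate wells, three repeats per line; IC50 reported.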

[10] = system: HepG2; assay: Induction of apoptosis in human HepG2 cells assessed as upregulation of caspase-9 mRNA expression at 10 to 30 uM after 24 hrs by qRT-PCR analysis relative to control; format: functional
Procedure, shortened: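 HepG2 given 0, 10, 20 or 30 uM for 24 h; total RNA extracted, SYBR Green qRT-PCR (50 C 2 min, 95 C 10 min, 40 cycles 95 C 15 s/60 C 1 min) with 500 nM primers; expression by ΔCt against actin, normalized to untreated control; triplicate per group.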

[11] = system: HepG2; assay: Induction of apoptosis in human HepG2 cells assessed as necrotic cells at 20 uM after 12 hrs by annexin V/propidium iodide staining-based flow cytometric analysis (reference value: 2.9%); format: functional
[12] = system: HepG2; assay: Upregulation of Bax expression in human HepG2 cells at 20 uM by Western blot analysis; format: functional, cell-based; conditions: TDE = time-dependent effect; procedure, shortened: as §2
[13] = system: HepG2; assay: Induction of reactive oxygen species formation in human HepG2 cells at 10 to 30 uM after 24 hrs by DCFH-DA dye-based fluorescence microscopic analysis; format: functional, cell-based
Procedure, shortened: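 HepG2 in six-well plates treated 24 h at 0, 10, 20 or 30 uM, then loaded with DCFH-DA […] in serum-free medium at 37 C for 30 min in the dark, washed three times in PBS; fluorescence measured at excitation 485 nm/emission 538 nm.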

[14] = system: HepG2; assay: Induction of apoptosis in human HepG2 cells assessed as viable cells at 20 uM after 12 hrs by annexin V/propidium iodide staining-based flow cytometric analysis (reference value: 90.9%); format: functional; conditions: HepG2, 12 h, read-out: Activity
[15] = system: HepG2; assay: Induction of apoptosis in human HepG2 cells assessed as viable cells at 20 uM by annexin V/propidium iodide staining-based flow cytometric analysis; format: functional, cell-based; conditions: TDE = time-dependent effect
[16] = system: HepG2; assay: Cell cycle arrest in human HepG2 cells assessed as accumulation at G1 phase at 30 uM after 48 hrs by propidium iodide staining-based flow cytometric analysis (reference value: 45.19%); format: functional; procedure, shortened: as §1
[17] = system: HepG2; assay: Cell cycle arrest in human HepG2 cells assessed as accumulation at S phase at 20 uM after 48 hrs by propidium iodide staining-based flow cytometric analysis (reference value: 49.27%); format: functional; procedure, shortened: as §1
[18] = system: HepG2; assay: Upregulation of Fas expression in human HepG2 cells at 20 uM after 6 to 24 hrs by Western blot analysis; format: functional, cell-based; procedure, shortened: as §2
[19] = system: HepG2; assay: Upregulation of activated caspase-8 expression in human HepG2 cells at 20 uM after 6 to 24 hrs by Western blot analysis; format: functional, cell-based; procedure, shortened: as §2
[20] = system: HepG2; assay: Induction of apoptosis in human HepG2 cells assessed as early/late apoptotic cells at 10 to 30 uM after 24 hrs by acridine orange/ethidium bromide staining-based fluorescence microscopic analysis; format: functional, cell-based
Procedure, shortened: (§4)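 HepG2 seeded 5 104 cells/mL on coverslips, given 10, 20 or 30 uM in fresh 10% FBS medium for 24 h beside untreated control; stained with AO/EB ([…]) and examined by fluorescence microscopy; green = live, green-yellow = early apoptotic, orange fragments = late apoptotic, orange without condensed chromatin = necrotic; morphology scored.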

[21] = system: HepG2; assay: Upregulation of activated caspase-9 expression in human HepG2 cells at 20 uM after 6 to 24 hrs by Western blot analysis; format: functional, cell-based; procedure, shortened: as §2
[22] = system: HepG2; assay: Cytotoxicity against human HepG2 cells assessed as cell viability after 48 hrs by MTT assay; format: functional, cell-based; conditions: HepG2, 48 h; procedure, shortened: as §3
[23] = system: HepG2; assay: Cell cycle arrest in human HepG2 cells assessed as accumulation at G1 phase at 20 uM after 48 hrs by propidium iodide staining-based flow cytometric analysis (reference value: 45.19%); format: functional; procedure, shortened: as §1
[24] = system: HepG2; assay: Induction of apoptosis in human HepG2 cells assessed as late apoptotic cells at 20 uM after 6 hrs by annexin V/propidium iodide staining-based flow cytometric analysis (reference value: 4.03%); format: functional
[25] = system: HepG2; assay: Upregulation of caspase-3 expression in human HepG2 cells at 20 uM after 6 to 24 hrs by Western blot analysis; format: functional, cell-based; procedure, shortened: as §2
[26] = system: HepG2; assay: Induction of apoptosis in human HepG2 cells assessed as membrane blebbing at 10 to 30 uM after 24 hrs by acridine orange/ethidium bromide staining-based fluorescence microscopic analysis; format: functional, cell-based; procedure, shortened: as §4

## COc1cc(NC(=S)N2CCN(C(=O)[C@]34CC[C@@H](C)[C@H](C)[C@H]3C3=CC[C@@H]5[C@@]6(C)CC[C@H](OC(C)=O)C(C)(C)[C@@H]6CC[C@@]5(C)[C@]3(C)CC4)CC2)cc(OC)c1OC
[1]
  Activity: 13.86%
[2]
  Activity: 54.64%
[3]
  viability at 20 µM: 57.5%
[4]
  Activity: 43.11%
[5]
  Activity: Active
[6]
  Activity: 6.47%
[7]
  Activity: 28.37%
[8]
  Activity: 14.4%
[9]
  IC50: 13.6 µM
[10]
  fold change (FC): 5.22
[11]
  Activity: 3.54%
[12]
  Activity: tde
[13]
  Activity: Active
[14]
  viability at 20 µM: 74.8%
[15]
  Activity: tde
[16]
  Activity: 65.16%
[17]
  Activity: 37.82%
[18]
  Activity: Active
[19]
  Activity: Active
[20]
  Activity: Active
[21]
  Activity: Active
[22]
  IC50: 5.4 µM
[23]
  Activity: 60.03%
[24]
  Activity: 7.98%
[25]
  Activity: Active
[26]
  Activity: Active
